Experimental data from ChEMBL document CHEMBL1150877, “Total synthesis and biological activities of (+)- and (-)-boscialin and their 1'-epimers” (J Nat Prod, 1998).
Converted amounts (≈) assume the structure as drawn. The source made the active and inactive calls. The rule behind the calls is not given here.

Columns and labels:
[1] = tested on: Corynebacterium minutissimum; test: Antimicrobial activity against Corynebacterium minutissium ATCC 23348 after 24 hrs by agar diffusion assay; assay type: functional
How it was run: (§1)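 Overnight cultures were diluted in 0.9% NaCl and mixed into molten casein soymeal peptone agar at a final 5 × 10⁴–10⁵ CFU/mL, which was layered onto agar plates. Test substances (100 µL of 1 mg/mL in H2O) were placed in 1 cm wells. Plates were incubated at 37 °C for 24 h, and inhibition zone diameters were measured.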

[2] = tested on: Trypanosoma brucei rhodesiense; test: Antitrypanosomal activity against blood stream form of Trypanosoma brucei rhodesiense STIB 900 at 100 ug/ml; assay type: functional, organism-based
[3] = tested on: Trypanosoma brucei rhodesiense; test: Antitrypanosomal activity against blood stream form of Trypanosoma brucei rhodesiense STIB 900; assay type: functional, organism-based
How it was run: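 Bloodstream-form trypanosomes at 200 cells/100 µL were exposed for 72 h to threefold dilutions starting at 100 µg/mL, with 1% DMSO final. MIC was read microscopically as the lowest concentration with no normally shaped or motile cells. For IC50, Alamar Blue was added for a further 2 h, fluorescence was measured, and values were obtained by linear interpolation.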

[4] = (§2) Cytotoxicity against human HT-29 cells; assay type: cell-based; details: human, HT-29 cells; read-out: MIC
How it was run: (§3)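 HT-29 cells were seeded at 5000 cells/100 µL in MEM with 10% heat-inactivated FCS at 37 °C and 5% CO2. They were exposed for 72 h to threefold dilutions starting at […], with 1% DMSO final. MIC was read microscopically, and IC50 came from Alamar Blue fluorescence after 2 h by linear interpolation.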

HT-29 = test: as §2; assay type: cell-based; details: Homo sapiens, HT-29; how it was run: as §3
[5] = Selectivity index, ratio of IC50 for human HT29 cells to IC50 for Trypanosoma brucei rhodesiense STIB 900; assay type: toxicity, cell-based, HT-29; details: HT29 cells versus Trypanosoma brucei rhodesiense STIB 900, read-out: Ratio IC50
How it was run: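 The index was calculated as the HT-29 IC50 divided by the T. b. rhodesiense IC50. Both IC50s came from 72 h exposures read by Alamar Blue fluorescence, with linear interpolation.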

Staphylococcus aureus = test: Antimicrobial activity against Staphylococcus aureus ATCC 9144 after 24 hrs by agar diffusion assay; assay type: functional; how it was run: as §1
[6] = tested on: Staphylococcus epidermidis; test: Antimicrobial activity against Staphylococcus epidermis ATCC 12228 after 24 hrs by agar diffusion assay; assay type: functional; how it was run: as §1
Escherichia coli = test: Antimicrobial activity against Escherichia coli NCTC 8196 after 24 hrs by agar diffusion assay; assay type: functional; how it was run: as §1
Corynebacterium xerosis = test: Antimicrobial activity against Corynebacterium xerosis ATCC 373 after 24 hrs by agar diffusion assay; assay type: functional; how it was run: as §1
Candida albicans = test: Antimicrobial activity against Candida albicans ATCC 10231 after 24 hrs by agar diffusion assay; assay type: functional; how it was run: as §1
Trypanosoma cruzi = test: Antitrypanosomal activity against Trypanosoma cruzi MHOM/Br/OO/Y trypomastigotes up to 100 ug/ml after 5 days
Leishmania donovani = test: Antileishmanial activity against Leishmania donovani MHOM/ET/67/L82 infected in mouse peritoneal macrophages after 5 days

| SMILES | IC50 [2] [µg/mL] | MIC [2] [µg/mL] | IC50 [3] [µg/mL] | MIC [3] [µg/mL] | IC50 (Leishmania donovani; 5 d) [µg/mL] | inhibition zone (IZ) [1] [mm] | MCC [4] [µg/mL] | IC50 (HT-29) [µg/mL] | selectivity ratio [5] | inhibition zone (IZ) (Staphylococcus aureus) [mm] | inhibition zone (IZ) [6] [mm] | inhibition zone (IZ) (Escherichia coli) [mm] | inhibition zone (IZ) (Corynebacterium xerosis) [mm] | inhibition zone (IZ) (Candida albicans) [mm] | Activity (Trypanosoma cruzi) | Activity (Leishmania donovani) | Activity [2] |
| --- | --- | --- | --- | --- | --- | --- | --- | --- | --- | --- | --- | --- | --- | --- | --- | --- | --- |
| CC(=O)/C=C/[C@]1(O)[C@H](C)C[C@H](O)CC1(C)C [EPIBOSCIALIN] | 0.9 (≈ 3.98 µM) | 3.7 (≈ 16.3 µM) | 0.9 (≈ 3.98 µM) | 3.7 (≈ 16.3 µM) |  | 20 | 56 | 8.5 (≈ 37.6 µM) | 9.4 | 10 | 8 | 1.5 | 12 | 15.5 | inactive | inactive |  |
| Nc1nc(N)nc(Nc2ccc([As]3SCC(CO)S3)cc2)n1 (stereo not drawn) [MELARSOPROL] |  |  | 0.0004 | 0.011 |  |  | 11 | 3.6 | 9000 |  |  |  |  |  |  |  |  |
| CC(=O)/C=C/[C@]1(O)[C@@H](C)C[C@@H](O)CC1(C)C |  |  | 31 (≈ 137 µM) | 100 (≈ 442 µM) |  | 18 | 56 | 8.1 (≈ 35.8 µM) | 0.3 | 10.5 | 8 | 2 | 13 | 4.5 | inactive | inactive | inactive |

Second part, led by results:

| IC50 [2] [µg/mL] | MIC [2] [µg/mL] | IC50 [3] [µg/mL] | MIC [3] [µg/mL] | IC50 (Leishmania donovani; 5 d) [µg/mL] | SMILES | inhibition zone (IZ) [1] [mm] | MCC [4] [µg/mL] | IC50 (HT-29) [µg/mL] | selectivity ratio [5] | inhibition zone (IZ) (Staphylococcus aureus) [mm] | inhibition zone (IZ) [6] [mm] | inhibition zone (IZ) (Escherichia coli) [mm] | inhibition zone (IZ) (Corynebacterium xerosis) [mm] | inhibition zone (IZ) (Candida albicans) [mm] | Activity (Trypanosoma cruzi) | Activity (Leishmania donovani) | Activity [2] |
| --- | --- | --- | --- | --- | --- | --- | --- | --- | --- | --- | --- | --- | --- | --- | --- | --- | --- |
|  |  | 18 (≈ 79.5 µM) | 100 (≈ 442 µM) | 77 (≈ 340 µM) | CC(=O)/C=C/[C@@]1(O)[C@@H](C)C[C@@H](O)CC1(C)C | 5 | > 100 | 17 (≈ 75.1 µM) | 1 | 3 | 0 | 1 | 3 | 5 | inactive |  | inactive |
| 1.9 (≈ 8.4 µM) | 11 (≈ 48.6 µM) | 1.9 (≈ 8.4 µM) | 11 (≈ 48.6 µM) |  | CC(=O)/C=C/[C@@]1(O)[C@H](C)C[C@H](O)CC1(C)C [BOSCIALIN] | 9.5 | > 100 | 43 (≈ 190 µM) | 23 | 2.5 | 0 | 1 | 2 | 4 | inactive | inactive |  |
